Consider three compounds from ChEMBL document CHEMBL1122058, “Agents for the treatment of brain injury. 1. (Aryloxy)alkanoic acids” (J Med Chem, 1982).

The species entered for data set [1] is Felis catus. Put plainly: Evaluated for chloride ion content of Cerebrocortical slices in cat with addition of Sodium Bicarbonate (NaHCO3) and at a compound concentration of 1 X 10E-5 M. The format is functional. In outline:
(§1)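 Cat cerebral cortex slices (~150 mg, 0.5 mm) incubated aerobically 60 min at 37 °C in K+-rich (27 mM) Hepes-buffered saline-glucose with test compound as Na salt. HCO3- (NaHCO3 or TEAB) added from sidearm at 20 min to 10 mM final; HCO3- flasks gassed with 2.5% CO2/97.5% O2. Swelling by reweighing; Na+/K+ by flame photometry, Cl- by amperometric titration. Units: per g initial fresh weight; means ± SE, Student's t test.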

Data set [2] is filed under the species Rattus norvegicus. Put plainly: Relative salidiuretic efficacy was scored in Rat; moderate. The format is functional, organism-based. As to conditions: Urine.
Data set [3] in a line: Distribution coefficient (D %) between octanol and buffer of pH 7.4. The format is physicochemical. As to conditions: octanol/water.
Data set [4] can be described thus: Compound at a concentration of 1 X 10E-5 M along with addition of Sodium Bicarbonate (NaHCO3) was tested for percent bicarbonate stimulated swelling of Cerebrocortical slices in cat (in vitro). The format is functional, Felis catus. The method, boiled down:
as §1

Another data set is filed under the species Canis familiaris. Put plainly: Relative salidiuretic efficacy was scored in dog; weak. The format is functional, organism-based. The note with it: Canis lupus familiaris; Urine.
Data set [5] is filed under the species Felis catus. Description: In vitro inhibition of tissue swelling of Cerebrocortical slices from cat with addition of Sodium Bicarbonate (NaHCO3) and at a compound concentration of 1 X 10E-5 M. The format is functional. The method, boiled down: as §1
Data set [6] can be described thus: Evaluated for Potassium ion content of Cerebrocortical slices in cat with addition of Triethylammonium Bicarbonate (TEAB) and at a compound concentration of 1 X 10E-5 M. The format is functional, Felis catus. In outline: as §1
Data set [7] is filed under the species Felis catus. Description: In vitro inhibition of HCO3- stimulated swelling in cat cerebrocortical tissue slice; No inhibition occurred. Type of data set: functional. The note with it: read-out: I 50. The method, boiled down:
as §1

The species named for data set [8] is Felis catus. Put plainly: In vitro inhibition of tissue swelling of Cerebrocortical slices from cat with addition of Triethylammonium Bicarbonate (TEAB) and at a compound concentration of 1 X 10E-5 M. Type of data set: functional. The method, boiled down:
as §1

The nature of data set [9]: Evaluated for Potassium ion content of Cerebrocortical slices in cat with addition of Sodium Bicarbonate (NaHCO3) and at a compound concentration of 1 X 10E-5 M. The format is functional, Felis catus. The method, boiled down:
as §1

The species named for the next data set is Pan troglodytes. Description: Relative salidiuretic efficacy was scored in chimpanzee; moderate. The note with it: Urine. Type of data set: functional, organism-based.
Data set [10] in a line: Dissociation constant (pKa) (determined in 30% EtOH). The format is physicochemical.
For data set [11], the system named is Felis catus. Put plainly: Mortality of animals recorded as the number of animals dead out of the total animals (18) taken for the study at dose 30 mg/kg given q.i.d. The format is functional. The method, boiled down:
(§2)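 Adult conditioned cats (2.5–4 kg) under iv methohexital (13.25 mg/kg, plus 2.75 mg/kg if needed) received machine-induced acceleration/deceleration head injury. Forty min later they were paralysed with gallamine and ventilated with 6% O2/94% N2 for 60 min (arterial pO2 23 ± 1 torr). Drug was given iv 20 min post-injury, before hypoxemia. Mortality was scored as dead/total, chi-square tested.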

Data set [12] has as its system Felis catus. Put plainly: Relative salidiuretic efficacy was scored in cat upon intravenous administration of 20 mg/kg of Na salt; inactive. The format is functional, organism-based. The arrangement: dose 20 mg/kg. As to conditions: Urine.
The species entered for data set [13] is Rattus norvegicus. Put plainly: Relative salidiuretic efficacy was scored in Rat; inactive. Type of data set: functional, organism-based. As to conditions: Urine.
Data set [14] deals with Felis catus. Put plainly: Mortality of animals recorded as the number of animals dead out of the total animals (16) taken for the study at dose 1 mg/kg. Type of data set: functional. In outline:
as §2

The species entered for data set [15] is Felis catus. Put plainly: In vitro inhibition of HCO3- stimulated swelling in cat cerebrocortical tissue slice. Type of data set: functional. The note with it: read-out: I 50. In outline:
as §1

The source made the active and inactive calls. No cut-off for these calls is given here.

In the case of `C[C@@]1(C2CCCC2)Cc2cc(OCC(=O)O)c(Cl)c(Cl)c2C1=O`, the Activity in the data set listed under Felis catus [1] was determined as 104.6 µM/g; in data set [4], 100; in data set [6], 93.6 µM/g; in the data set listed under Felis catus [8], 279 µM/g; in data set [9], 96.4 µM/g. Besides, the Relative salidiuretic activity entry in the data set filed under Rattus norvegicus [2], in the data set filed under Canis familiaris and in the data set filed under Pan troglodytes was “marked” in each case. Moreover, in data set [3], the Distribution was 90%. Moreover, in the data set filed under Felis catus [5], the Tissue swelling is 266 µL/g. Also, the IC50 in the data set filed under Felis catus [7] is over 10000 nM. In [10], this compound came in with a pKa of 3.9.

In the data set with Felis catus [11], `C[C@H]1CC2C(C(O)CC3(C)C2CC[C@]3(O)C(=O)COC(=O)CCC(=O)[O-])C2(C)C=CC(=O)C=C12.[Na+]` (some centres undefined) registered a Mortality of 9.

In data set [3], `C[C@]1(C2CCCC2)Cc2cc(OCCCC(=O)O)c(Cl)c(Cl)c2C1=O` returned a Distribution of 99%. Further, the Relative salidiuretic activity entry in the data set with Felis catus [12] and in the data set filed under Rattus norvegicus [13] was “inactive” in each case. The compound further yielded a pKa in data set [10] of 5.7. This compound also gave a Mortality with Felis catus [14] of 5. Moreover, the IC50 in the data set listed under Felis catus [15] is 10 nM.

By pKa is commonly meant the negative logarithm of the acid dissociation constant.
